Results: ChEMBL document CHEMBL3751740, “New MKLP-2 inhibitors in the paprotrain series: Design, synthesis and biological evaluations” (Bioorg Med Chem, 2016)

Experiments:
[1] = molecular target: T1, Kinesin-like protein KIF11 (Homo sapiens) (UniProt P52732); assay: Inhibition of porcine brain microtubule-stimulated human recombinant GST-tagged Eg5 ATPase activity at 15 uM by microplate reader in presence of Mg2+ ATP relative to control
T1 sequence (whole entry): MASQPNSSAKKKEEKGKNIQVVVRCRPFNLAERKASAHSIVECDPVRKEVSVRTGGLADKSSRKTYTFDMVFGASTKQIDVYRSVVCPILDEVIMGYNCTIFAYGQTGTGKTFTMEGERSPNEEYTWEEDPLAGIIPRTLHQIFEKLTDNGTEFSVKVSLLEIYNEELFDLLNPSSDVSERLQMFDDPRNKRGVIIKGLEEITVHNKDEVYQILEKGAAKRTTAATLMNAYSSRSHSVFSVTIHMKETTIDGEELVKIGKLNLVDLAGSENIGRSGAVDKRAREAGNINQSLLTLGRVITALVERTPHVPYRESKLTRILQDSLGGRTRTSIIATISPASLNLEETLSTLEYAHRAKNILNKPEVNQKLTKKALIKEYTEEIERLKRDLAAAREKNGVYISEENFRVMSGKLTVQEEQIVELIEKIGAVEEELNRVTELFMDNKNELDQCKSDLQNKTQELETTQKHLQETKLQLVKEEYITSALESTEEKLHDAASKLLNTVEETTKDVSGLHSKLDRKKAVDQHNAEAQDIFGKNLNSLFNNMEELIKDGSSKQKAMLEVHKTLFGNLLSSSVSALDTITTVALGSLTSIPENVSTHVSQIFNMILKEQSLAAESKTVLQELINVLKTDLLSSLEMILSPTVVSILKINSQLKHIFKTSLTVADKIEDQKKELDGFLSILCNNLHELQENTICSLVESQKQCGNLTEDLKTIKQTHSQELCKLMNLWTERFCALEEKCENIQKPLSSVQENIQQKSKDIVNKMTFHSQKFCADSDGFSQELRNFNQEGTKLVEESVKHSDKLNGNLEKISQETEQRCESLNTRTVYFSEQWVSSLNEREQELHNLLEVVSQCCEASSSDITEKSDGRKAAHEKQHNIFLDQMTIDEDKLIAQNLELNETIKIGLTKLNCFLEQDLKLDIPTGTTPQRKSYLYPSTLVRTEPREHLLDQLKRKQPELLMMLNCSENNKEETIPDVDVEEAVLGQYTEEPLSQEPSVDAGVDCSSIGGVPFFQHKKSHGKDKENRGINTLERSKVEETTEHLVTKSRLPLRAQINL
Summary of the method: (§1)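 Each kinesin motor domain was tested against MT-stimulated ATPase at 22 °C in triplicate, with compounds at 15 µM. Buffer was 7.5 mM PIPES-NaOH pH 7.0 with MgCl2, Taxol, ELIPA reagents and 1.25 mg/mL MTs. Reactions were started with 1 mM Mg2+ATP and read kinetically at 360 nm. Monastrol and AMP-PNP (1 mM) were the controls.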

[2] = molecular target: T2, Chromosome-associated kinesin KIF4A (Homo sapiens) (UniProt O95239); assay: Inhibition of porcine brain microtubule-stimulated human recombinant GST-tagged Kif4A ATPase activity at 15 uM by microplate reader in presence of Mg2+ ATP relative to control; summary of the method: as §1
T2 sequence (whole entry): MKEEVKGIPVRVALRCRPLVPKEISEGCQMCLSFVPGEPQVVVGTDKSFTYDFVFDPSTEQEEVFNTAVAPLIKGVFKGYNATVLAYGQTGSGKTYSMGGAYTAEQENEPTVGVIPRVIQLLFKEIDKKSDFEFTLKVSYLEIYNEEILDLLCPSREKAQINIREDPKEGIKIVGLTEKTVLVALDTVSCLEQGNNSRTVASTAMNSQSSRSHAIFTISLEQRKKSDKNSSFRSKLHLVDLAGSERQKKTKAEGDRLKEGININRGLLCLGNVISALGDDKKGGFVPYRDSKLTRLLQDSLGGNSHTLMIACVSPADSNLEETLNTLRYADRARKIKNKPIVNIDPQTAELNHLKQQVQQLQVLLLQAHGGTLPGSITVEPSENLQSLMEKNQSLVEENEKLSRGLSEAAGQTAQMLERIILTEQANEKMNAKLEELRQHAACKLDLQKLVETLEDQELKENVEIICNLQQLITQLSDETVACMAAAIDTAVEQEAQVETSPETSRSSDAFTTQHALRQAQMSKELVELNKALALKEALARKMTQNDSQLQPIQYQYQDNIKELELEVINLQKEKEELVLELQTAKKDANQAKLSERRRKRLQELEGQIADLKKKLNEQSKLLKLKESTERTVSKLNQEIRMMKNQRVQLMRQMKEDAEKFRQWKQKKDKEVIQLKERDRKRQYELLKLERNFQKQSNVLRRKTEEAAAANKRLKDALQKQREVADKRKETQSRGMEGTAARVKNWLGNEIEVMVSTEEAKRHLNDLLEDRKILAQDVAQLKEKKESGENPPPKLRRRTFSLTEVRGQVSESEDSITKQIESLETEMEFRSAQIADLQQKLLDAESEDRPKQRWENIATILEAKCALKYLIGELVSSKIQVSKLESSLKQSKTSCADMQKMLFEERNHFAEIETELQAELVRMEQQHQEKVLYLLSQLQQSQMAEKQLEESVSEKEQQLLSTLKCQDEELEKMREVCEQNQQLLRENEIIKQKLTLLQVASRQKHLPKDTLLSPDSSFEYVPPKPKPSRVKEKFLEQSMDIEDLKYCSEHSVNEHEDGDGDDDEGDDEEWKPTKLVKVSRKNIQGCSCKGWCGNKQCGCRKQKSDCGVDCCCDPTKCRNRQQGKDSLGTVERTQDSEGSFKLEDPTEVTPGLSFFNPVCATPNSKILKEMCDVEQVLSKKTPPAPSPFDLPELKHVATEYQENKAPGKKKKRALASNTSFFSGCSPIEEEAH

Compound	inhibition [1] [%]	inhibition [2] [%]
CCOC(=O)C1=C(C)NC(=S)NC1c1cccc(O)c1 (configuration not stated)	> 30	< 20
N#C/C(=C\c1ccc2c(c1)OCO2)c1c[nH]c2ccccc12	< 20	< 20
COc1cccc2[nH]cc(/C(C#N)=C/c3cccnc3)c12	< 20	< 20
N#C/C(=C\c1cccnc1)c1c[nH]c2ccc(OCc3ccccc3)cc12	< 20	< 20

Continued, values first:

inhibition [1] [%]	inhibition [2] [%]	Compound
< 20	< 20	COc1ccc2[nH]cc(/C(C#N)=C/c3cccnc3)c2c1
< 20	< 20	COc1ccc2c(/C(C#N)=C/c3cccnc3)c[nH]c2c1
